The test system of data set [1] is Cell membrane. The experiment in a line: Induction of inner membrane permeabilization in CCCP treated wild type Escherichia coli BW25113 at 64 to 256 ug/ml measured after 10 mins by Di0C2(3) probe based fluorimetric method. Conditions: escherichia coli bw25113, 10 min, dose 64-256 µg/ml. The method, boiled down: (§1)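 Cells left untreated or exposed to compound at 8-256 µg/mL for 10 min, then DiOC2(3) added and fluorescence followed to plateau. Cells re-energized with 0.5% glucose; membrane potential build-up read as fluorescence rise to plateau, then dissipated with CCCP.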

Data set [2] addresses T1, Multidrug efflux pump subunit AcrB (Escherichia coli (strain K12)) (UniProt P31224).
T1 sequence (whole entry): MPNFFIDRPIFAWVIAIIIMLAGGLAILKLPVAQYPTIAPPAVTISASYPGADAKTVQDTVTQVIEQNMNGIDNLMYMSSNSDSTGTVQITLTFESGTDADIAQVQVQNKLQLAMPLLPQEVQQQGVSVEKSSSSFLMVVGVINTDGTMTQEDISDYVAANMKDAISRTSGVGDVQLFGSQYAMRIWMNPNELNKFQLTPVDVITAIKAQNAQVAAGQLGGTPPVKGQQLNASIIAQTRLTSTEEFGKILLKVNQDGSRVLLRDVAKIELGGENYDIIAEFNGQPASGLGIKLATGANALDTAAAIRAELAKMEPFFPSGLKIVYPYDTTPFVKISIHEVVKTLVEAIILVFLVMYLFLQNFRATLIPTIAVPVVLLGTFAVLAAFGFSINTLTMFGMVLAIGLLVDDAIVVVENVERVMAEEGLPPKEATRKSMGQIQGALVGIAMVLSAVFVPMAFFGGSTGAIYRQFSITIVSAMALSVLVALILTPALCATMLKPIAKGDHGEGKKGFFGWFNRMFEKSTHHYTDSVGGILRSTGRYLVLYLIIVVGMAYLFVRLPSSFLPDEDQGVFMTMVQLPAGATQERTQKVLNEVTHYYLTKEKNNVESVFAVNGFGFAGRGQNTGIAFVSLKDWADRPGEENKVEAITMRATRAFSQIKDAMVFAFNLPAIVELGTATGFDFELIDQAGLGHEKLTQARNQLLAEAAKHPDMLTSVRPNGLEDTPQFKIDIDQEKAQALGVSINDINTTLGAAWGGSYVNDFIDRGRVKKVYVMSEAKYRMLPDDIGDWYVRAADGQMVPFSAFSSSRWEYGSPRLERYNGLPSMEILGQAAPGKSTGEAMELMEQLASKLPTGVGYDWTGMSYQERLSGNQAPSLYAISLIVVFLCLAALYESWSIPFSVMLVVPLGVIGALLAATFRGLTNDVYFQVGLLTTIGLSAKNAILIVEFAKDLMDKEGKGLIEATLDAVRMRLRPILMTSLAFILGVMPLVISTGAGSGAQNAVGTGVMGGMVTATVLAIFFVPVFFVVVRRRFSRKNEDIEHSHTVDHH
In words: Inhibition of AcrB in Escherichia coli BW25113 assessed as potentiation of chloramphenicol induced antibacterial activity by measuring fold change in chloramphenicol MIC at 256 ug/ml measured after 18 hrs by checkerboard titration method relative to chloramphenicol alone. As to conditions: dose 256.0 µg/ml.

The target in data set [3] is T1, Multidrug efflux pump subunit AcrB (Escherichia coli (strain K12)). The experiment in a line: Inhibition of AcrB in Escherichia coli BW25113 assessed as potentiation of tetraphenylphosphonium induced antibacterial activity by measuring fold change in tetraphenylphosphonium MIC at 128 ug/ml measured after 18 hrs by checkerboard titration method relative to tetraphenylphosphonium alone. Conditions: dose 128.0 µg/ml.

In data set [4] the test system is Cell membrane. In words: Induction of inner membrane permeabilization in CCCP treated wild type Escherichia coli BW25113 at 16 ug/ml measured after 10 mins by Di0C2(3) probe based fluorimetric method. As to conditions: escherichia coli bw25113, 10 min, dose 16 µg/ml. The method, boiled down:
as §1

The subject of data set [5] is Cell membrane. The experiment in a line: Induction of inner membrane permeabilization in CCCP treated wild type Escherichia coli BW25113 measured after 10 mins by Di0C2(3) probe based fluorimetric method. Conditions: escherichia coli bw25113, 10 min. In a few lines: as §1

For `C[C@H](Cc1ccc(O)c(O)c1)[C@@H](C)Cc1ccc(O)c(O)c1` [MASOPROCOL], the Activity entry in the data set on Cell membrane [1] is listed as “Toxic”.

As to `Oc1ccc(CCCCc2cc(O)c(O)c(O)c2)cc1O`, the fold change (FC) in data set [2] amounted to 8.

Regarding `O=C(NCCc1ccc(O)c(O)c1)c1cc(O)c(O)c(O)c1`, the fold change (FC) in data set [3] came out at 4.

For the compound `Oc1ccc(CCCCc2cc3cccc4ccc5cccc2c5c43)cc1O`, in the data set with Cell membrane [4], the Activity entry is recorded as “Non-Toxic”.

In the case of `Cc1ccc(C(=O)NCCc2ccc(O)c(O)c2)cc1`, in the data set with Cell membrane [5], the Activity result is “Toxic”.

For the origin of these results see ChEMBL document CHEMBL4680134, “Structural optimization of natural product nordihydroguaretic acid to discover novel analogues as AcrB inhibitors” (Eur J Med Chem, 2020).
